Assay [1] concerns HeLa. Briefly: Luciferase activity in human Hela cells. It is filed as functional. In short, it runs like this: (§1)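 5×10^4 cells plated in DMEM at 37 °C, 5% CO2, and transfected after 24 h at 50/70% confluency in serum-free medium. CMV-luciferase plasmid mixed with cationic lipid in 75 mM NaCl final, four lipid:DNA ratios, added dropwise, triplicates. Serum added to 10% at 2 h, then 44 h more. Lysate supernatant read with 10 s luminometer counting. Value at optimal ratio.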

The test system of assay [2] is NIH3T3. As to the kind of experiment: Luciferase activity in mouse fibroblasts NIH3T3 cells. It is filed as functional. In short, it runs like this:
as §1

The test system of assay [3] is CV1 cells (Cercopithecus aethiops). Briefly: Compound was tested for the impact of introduction of molecular probe as side chain entity in the linker position on expression of luciferase in transfected CV1 cells (RLU = luciferase activity in relative light units (RLU)/10 s for 10E3 plated c ells).
The test system of assay [4] is NIH3T3. As to the kind of experiment: Compound was tested for the impact of introduction of molecular probe as side chain entity in the linker position on expression of luciferase in transfected NIH3T3 cells (RLU = luciferase activity in relative light units (RLU)/10 s for 10E3 plated cells). It is filed as functional, Mus musculus. In short, it runs like this:
as §1

Assay [5] has as its system HeLa. Briefly: Compound was tested for the impact of introduction of a side chain entity in the linker position on expression of luciferase in transfected HeLa cells (RLU = luciferase activity in relative light units (RLU)/10 s for 10E3 plated cells). It is filed as functional, Homo sapiens. In short, it runs like this:
as §1

Assay [6] relates to NIH3T3. As to the kind of experiment: Compound was tested for the impact of introduction of a side chain entity in the linker position on expression of luciferase in transfected NIH3T3 cells (RLU = luciferase activity in relative light units (RLU)/10 s for 10E3 plated cells). It is filed as functional, Mus musculus. In short, it runs like this:
as §1

The test system of assay [7] is HeLa. As to the kind of experiment: Compound was tested for the impact of linker length on expression of luciferase in transfected HeLa cells (RLU = luciferase activity in relative light units (RLU)/10 s for 10E3 plated cells). It is filed as functional, Homo sapiens. In short, it runs like this: as §1
The subject of assay [8] is CV-1. Briefly: Compound was tested for luciferase activity in Monkey CV1 Cell Lines. It is filed as functional, Cercopithecidae. In short, it runs like this:
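CV1 cells (5×10^4) plated in MEM at 37 °C, 5% CO2, and transfected after 24 h at 50/70% confluency in serum-free medium. CMV-luciferase plasmid mixed with lipid in 75 mM NaCl final, four lipid:DNA ratios, triplicates. 10% serum added at 2 h, then 44 h more. Lysates counted 10 s. Value reported at optimal ratio.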

For assay [9], the system named is HeLa. As to the kind of experiment: Compound was tested for the impact of polyamine geometry on expression of luciferase in transfected HeLa cells (RLU = luciferase activity in relative light units (RLU)/10 s for 10E3 plated cells). It is filed as functional, Homo sapiens. In short, it runs like this: as §1
Assay [10] deals with NIH3T3. As to the kind of experiment: Compound tested for the impact on expression of luciferase in transfected NIH3T3 cells (RLU = luciferase activity in relative light units (RLU)/10 s for 10E3 plated cells). It is filed as functional, Mus musculus. In short, it runs like this:
as §1

In assay [11] the test system is NIH3T3. Briefly: Compound was tested for the impact of the length of the lipid on expression of luciferase in transfected NIH3T3 cells (RLU = luciferase activity in relative light units (RLU)/10 s for 10E3 plated cells). It is filed as functional, Mus musculus. In short, it runs like this:
as §1

For assay [12], the system named is HeLa. As to the kind of experiment: Compound was tested for the impact of the length of the lipid on expression of luciferase in transfected HeLa cells (RLU = luciferase activity in relative light units (RLU)/10 s for 10E3 plated cells). It is filed as functional, Homo sapiens. In short, it runs like this: as §1

`CCCCCCCCCCCCCCCCCCN(CCCCCCCCCCCCCCCCCC)C(=O)[C@H](CCCCN)NC(=O)CNCCCNCCCCNCCCN`: the Luciferase activity in [1] amounted to 700000 RLU 10s-1; in [2] it was 10000000 RLU 10s-1.
With `CCCCCCCCCCCCCCCCCCN(CCCCCCCCCCCCCCCCCC)C(=O)C(CCCCNC(=O)CCCCC1SC[C@@H]2NC(=O)N[C@H]12)NC(=O)CNCCCNCCCCNCCCN` (stereo partly drawn), the figures for the RLU in [3] and in [4] were 160000 and 5400000, respectively.
In the case of `CCCCCCCCCCCCCCCCCCN(CCCCCCCCCCCCCCCCCC)C(=O)C(CCCCNC(=O)OCc1ccccc1Cl)NC(=O)CNCCCNCCCCNCCCN` (stereo not drawn), the RLU in assay [5] amounted to 1400000; in assay [6], 30000000. Also, the Luciferase activity in assay [1] is on record as 1400000 RLU 10s-1; in [2] it was 30000000 RLU 10s-1.
`CCCCCCCCCCCCCCCCCCN(CCCCCCCCCCCCCCCCCC)C(=O)CCCCCNC(=O)CNCCCNCCCCNCCCN`: the Luciferase activity in [1] was found to be 3500000 RLU 10s-1. Also, the RLU in [7] stood at 3500000.
Take `CCCCCCCCCCCCCCCCCCN(CCCCCCCCCCCCCCCCCC)C(=O)C(CCCCNC(=O)CCCC[C@H]1SC[C@@H]2NC(=O)N[C@@H]21)NC(=O)CNCCCNCCCCNCCCN` (stereo partly drawn): the Luciferase activity in [8] is 160000 RLU 10s-1; in [2], 5400000 RLU 10s-1.
With `CCCCCCCCCCCCCCCCCCN(CCCCCCCCCCCCCCCCCC)C(=O)CNC(=O)CNCCN(CCN)CCN`, the values for the Luciferase activity in assay [1] and in assay [2] were 130000 RLU 10s-1 and 20000000 RLU 10s-1, respectively. In addition, the RLU in [9] is 130000; in [10] it was 20000000.
Consider `CCCCCCCCCCCCCCCCCCN(CCCCCCCCCCCCCCCCCC)C(=O)CNCCCN(CCCN)CCCCN(CCCN)CCCN`, for which the RLU in assay [10] was 59000000.
Consider `CCCCCCCCCCCCCCCCCCN(CCCCCCCCCCCCCCCCCC)C(=O)CNCCCNCCCCNCCCN`, for which the Luciferase activity is given as 2600000 RLU 10s-1 in [1] and 2000000 RLU 10s-1 in assay [2]. For the same molecule, the results for the RLU in assay [7] and in assay [10] were 2600000 and 2000000, respectively.
Consider `CCCCCCCCCCCCCCCCCCN(CCCCCCCCCCCCCCCCCC)C(=O)C(CCC(=O)O)NC(=O)CNCCCNCCCCNCCCN` (stereo not drawn), for which the RLU in assay [5] is on record as 15000000; in [6] it was 63000000.
For `CCCCCCCCCCCCCCCCCCN(CCCCCCCCCCCCCCCCCC)C(=O)[C@H](CCC(=O)O)NC(=O)CNCCCNCCCCNCCCN`, the Luciferase activity is 15000000 RLU 10s-1 in assay [1] and 63000000 RLU 10s-1 in assay [2].
The corresponding values for `CCCCCCCCCCCCCCCCCCN(CCCCCCCCCCCCCCCCCC)C(=O)CNC(=O)CNCCN(CCCN)CCCCN(CCCN)CCCN` are 580000 RLU 10s-1 and 68000000 RLU 10s-1.
With `CCCCCCCCCCCCCCCCCCN(CCCCCCCCCCCCCCCCCC)C(=O)CNC(=O)CNCCCNCCCCNCCCN`, the RLU in assay [11] was 44000000; in assay [5], 10000000; in assay [3], 7000; in assay [6], 200000000; in [7], 2400000; in [9] it was 2400000. The values for the RLU in assay [10], in [4] and in assay [12] were 54000000, 26000000 and 890000, respectively.
Molecule `CCCCCCCCCCCCCCCCCCN(CCCCCCCCCCCCCCCCCC)C(=O)CNCCN(CCN)CCN` displayed a Luciferase activity in assay [2] of 1500000 RLU 10s-1. In assay [10], this molecule returned an RLU of 1500000.
In the case of `CCCCCCCCCCCCCCCCCCN(CCCCCCCCCCCCCCCCCC)C(=O)C(N)CCCN=C(N)N` (stereo not drawn), the results for the RLU in [5] and in [6] were 4700 and 8700, respectively. Besides, the Luciferase activity in assay [1] is 4700 RLU 10s-1; in assay [2], 8700 RLU 10s-1.
Turning to `CCCCCCCCCCCCCCCCCCN(CCCCCCCCCCCCCCCCCC)C(=O)C(CCCN=C(N)N)NC(=O)CNCCCNCCCCNCCCN` (stereo in doubt; form 2), the Luciferase activity in assay [1] is given as 8200000 RLU 10s-1; in assay [2], 11000000 RLU 10s-1.
For the molecule `CCCCCCCCCCCCCCCCCCN(CCCCCCCCCCCCCCCCCC)C(=O)C(CCCC/N=C(\S)Nc1ccc(-c2c3ccc(=[N+](C)C)cc-3oc3cc(N(C)C)ccc23)c(C(=O)[O-])c1)NC(=O)CNCCCNCCCCNCCCN` (stereo not drawn) [CATIONIC LIPID], the RLU in assay [3] amounted to 130000; in assay [4], 1200000. Besides, the results for the Luciferase activity in [8] and in [2] were 130000 RLU 10s-1 and 1200000 RLU 10s-1, respectively.
